Source: ChEMBL document CHEMBL4425113, “Chromenopyrazole, a Versatile Cannabinoid Scaffold with in Vivo Activity in a Model of Multiple Sclerosis” (J Med Chem, 2016)
Active and inactive are the calls of the source. The rule behind the calls is not given here.

biological target: T1, Cannabinoid receptor 2 (Homo sapiens, UniProt P34972); experiment: Agonist activity at human CB2 receptor expressed in HEK293 cell membranes assessed as inhibition of forskolin-stimulated cAMP accumulation at 1 uM after 60 mins by HTRF assay; assay type: functional, cell-based; conditions: not given
T1 sequence (P34972 whole entry): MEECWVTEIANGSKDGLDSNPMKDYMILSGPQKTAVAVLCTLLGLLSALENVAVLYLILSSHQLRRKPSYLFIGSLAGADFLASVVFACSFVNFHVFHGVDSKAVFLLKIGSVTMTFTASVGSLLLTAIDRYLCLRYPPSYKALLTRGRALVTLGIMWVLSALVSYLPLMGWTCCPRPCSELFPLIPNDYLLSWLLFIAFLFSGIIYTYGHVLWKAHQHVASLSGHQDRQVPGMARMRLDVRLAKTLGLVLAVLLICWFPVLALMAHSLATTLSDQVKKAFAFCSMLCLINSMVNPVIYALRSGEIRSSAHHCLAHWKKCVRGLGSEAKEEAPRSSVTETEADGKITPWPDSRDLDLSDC
How it was run: (§1)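 HEK293 cells stably expressing hCB2, 5.000 cells/well, forskolin-stimulated; Lance-Ultra TR-FRET cAMP kit, 60 min room temperature with HTRF reagents; 665/620 nm ratio converted to cAMP via standard curve; forskolin level set to 100%.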

| SMILES | inhibition |
| --- | --- |
| CCCCCCC(C)(C)c1cc(O)c2c(c1)OC(C)(C)c1cnoc1-2 | Active |
| CCCCCCC(C)(C)c1cc(OCCO)c2c(c1)OC(C)(C)c1cn[nH]c1-2 | Active |
| CCCCCCC(C)(C)c1cc(OCCCO)c2c(c1)OC(C)(C)c1cnoc1-2 | Active |
| CCCCCCC(C)(C)c1cc2c(c3c1CCCO3)-c1nn(CC)cc1C(C)(C)O2 | Active |
| CCCCCCC(C)(C)c1cc(OC)c2c(c1)OC(C)(C)c1cnoc1-2 | Active |

species on record: Homo sapiens; experiment: Selectivity ratio of Ki for human CB1 receptor to Ki for human CB2 receptor; conditions: not given
How it was run: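 Membranes from cells transfected with hCB1 (8 μg/well; Tris 50 mM, MgCl2 5 mM, EDTA 2.5 mM, BSA 0.5 mg/mL, pH 7.4) or hCB2 (4 μg/well; EGTA 2.5 mM, BSA 1 mg/mL, pH 7.5); [3H]CP55940, 90 min at 30 °C. […] Nonspecific binding 10 μM WIN55212-2; GF/C filtration, scintillation; ≥3 experiments in triplicate.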

| SMILES | Ratio Ki |
| --- | --- |
| CCCCCCC(C)(C)c1cc(O)c2c(c1)OC(C)(C)c1cnoc1-2 | 2.9 |
| CCCCCCC(C)(C)c1cc(OCCCO)c2c(c1)OC(C)(C)c1cn(CC)nc1-2 | > 411 |
| CCCCCCC(C)(C)c1cc(OCCO)c2c(c1)OC(C)(C)c1cn(C)nc1-2 | 27.2 |
| CCCCCCC(C)(C)c1cc(OCCO)c2c(c1)OC(C)(C)c1cn[nH]c1-2 | 18 |
| CCCCCCC(C)(C)c1cc(OCCCO)c2c(c1)OC(C)(C)c1cnoc1-2 | 5.1 |
| CCCCCCC(C)(C)c1cc(O)c2c(c1)OC(C)(C)c1cn(CCO)nc1-2 | 1.4 |
| CCCCCCC(C)(C)c1cc(OC)c2c(c1)OC(C)(C)c1cn(C)nc1-2 | 62.6 |
| CCCCCCC(C)(C)c1cc2c(c3c1CCCO3)-c1nn(CC)cc1C(C)(C)O2 | > 330 |
| CCCCCCC(C)(C)c1cc(OC)c2c(c1)OC(C)(C)c1cnoc1-2 | > 3100 |

biological target: T1, Cannabinoid receptor 2; experiment: Antagonist activity at human CB2 receptor expressed in HEK293 cell membranes assessed as inhibition of CP55940-mediated suppression of forskolin-stimulated cAMP accumulation at 1 uM after 60 mins by HTRF assay; assay type: functional, cell-based; conditions: not given

| SMILES | inhibition |
| --- | --- |
| CCCCCCC(C)(C)c1cc(OCCCO)c2c(c1)OC(C)(C)c1cn(CC)nc1-2 | Active |

biological target: T2, Cannabinoid receptor 1 (Homo sapiens, UniProt P21554); experiment: Agonist activity at human CB1 receptor expressed in HEK293 cell membranes assessed as induction of [35S]-GTPgammaS binding after 60 mins by liquid scintillation spectrometric method; assay type: functional; conditions: not given
T2 sequence (P21554 whole entry): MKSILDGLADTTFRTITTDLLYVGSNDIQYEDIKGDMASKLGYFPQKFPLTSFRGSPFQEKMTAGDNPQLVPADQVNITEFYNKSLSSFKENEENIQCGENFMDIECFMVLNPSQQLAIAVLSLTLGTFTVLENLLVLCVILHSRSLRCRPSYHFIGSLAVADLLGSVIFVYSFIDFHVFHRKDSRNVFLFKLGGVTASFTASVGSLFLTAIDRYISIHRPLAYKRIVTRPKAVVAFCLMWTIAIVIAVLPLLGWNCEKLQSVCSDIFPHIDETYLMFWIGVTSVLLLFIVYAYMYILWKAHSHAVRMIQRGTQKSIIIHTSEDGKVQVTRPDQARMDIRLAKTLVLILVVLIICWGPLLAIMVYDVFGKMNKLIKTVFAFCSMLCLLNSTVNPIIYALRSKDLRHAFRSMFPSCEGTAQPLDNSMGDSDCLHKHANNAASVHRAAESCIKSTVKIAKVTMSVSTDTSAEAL

| SMILES | EC50 |
| --- | --- |
| CCCCCCC(C)(C)c1cc(O)c2c(c1)OC(C)(C)c1cnoc1-2 | 0.0158 µM |
| CCCCCCC(C)(C)c1cc(O)c2c(c1)OC(C)(C)c1cn(CCO)nc1-2 | 0.299 µM |

biological target: T1, Cannabinoid receptor 2; experiment: Agonist activity at human CB2 receptor expressed in HEK293 cell membranes assessed as induction of [35S]-GTPgammaS binding after 60 mins by liquid scintillation spectrometric method; assay type: functional; conditions: not given

| SMILES | Emax |
| --- | --- |
| CCCCCCC(C)(C)c1cc(O)c2c(c1)OC(C)(C)c1cnoc1-2 | 114% |
| CCCCCCC(C)(C)c1cc(OC)c([C@H]2C=C(CO)[C@@H]3C[C@H]2C3(C)C)c(OC)c1 | 91% |
| CCCCCCC(C)(C)c1cc(OCCO)c2c(c1)OC(C)(C)c1cn[nH]c1-2 | 110% |
| CCCCCCC(C)(C)c1cc(OCCCO)c2c(c1)OC(C)(C)c1cnoc1-2 | 96% |
| CCCCCCC(C)(C)c1cc(OC)c2c(c1)OC(C)(C)c1cnoc1-2 | 98% |

biological target: T1, Cannabinoid receptor 2; experiment: Agonist activity at human CB2 receptor expressed in HEK293 cell membranes assessed as inhibition of forskolin-stimulated cAMP accumulation at 200 nM after 60 mins by HTRF assay; assay type: functional, cell-based; conditions: not given; how it was run: as §1

| SMILES | inhibition |
| --- | --- |
| CCCCCCC(C)(C)c1cc(O)c2c(c1)OC(C)(C)c1cnoc1-2 | Active |
| CCCCCCC(C)(C)c1cc(OCCO)c2c(c1)OC(C)(C)c1cn[nH]c1-2 | Active |
| CCCCCCC(C)(C)c1cc(OCCCO)c2c(c1)OC(C)(C)c1cnoc1-2 | Active |
| CCCCCCC(C)(C)c1cc2c(c3c1CCCO3)-c1nn(CC)cc1C(C)(C)O2 | Active |
| CCCCCCC(C)(C)c1cc(OC)c2c(c1)OC(C)(C)c1cnoc1-2 | Active |

biological target: T1, Cannabinoid receptor 2; experiment: Agonist activity at human CB2 receptor expressed in HEK293 cell membranes assessed as inhibition of forskolin-stimulated cAMP accumulation after 60 mins by HTRF assay; assay type: functional, cell-based; conditions: not given

| SMILES | Emax | IC50 |
| --- | --- | --- |
| CCCCCCC(C)(C)c1cc(O)c2c(c1)OC(C)(C)c1cnoc1-2 | 98% | 0.134 µM |
| CCCCCCC(C)(C)c1cc(OCCO)c2c(c1)OC(C)(C)c1cn[nH]c1-2 | 95% | 0.0216 µM |
| CCCCCCC(C)(C)c1cc(OCCCO)c2c(c1)OC(C)(C)c1cnoc1-2 | 91% | 0.014 µM |
| CCCCCCC(C)(C)c1cc2c(c3c1CCCO3)-c1nn(CC)cc1C(C)(C)O2 | 98% | 0.0255 µM |
| CCCCCCC(C)(C)c1cc(OC)c2c(c1)OC(C)(C)c1cnoc1-2 | 101% | 0.0042 µM |

biological target: T1, Cannabinoid receptor 2; experiment: Antagonist activity at human CB2 receptor expressed in HEK293 cell membranes assessed as inhibition of CP55940-mediated suppression of forskolin-stimulated cAMP accumulation at 200 nM after 60 mins by HTRF assay; assay type: functional, cell-based; conditions: not given

| SMILES | inhibition |
| --- | --- |
| CCCCCCC(C)(C)c1cc(OCCO)c2c(c1)OC(C)(C)c1cn(C)nc1-2 | inactive |
| CCCCCCC(C)(C)c1cc(OC)c2c(c1)OC(C)(C)c1cn(C)nc1-2 | inactive |

system: not listed separately; experiment: Binding affinity to PDEA modified AGP (unknown origin) at 40 uM by surface plasmon resonance method; assay type: ADME; conditions: human, isolated protein

| SMILES | PB |
| --- | --- |
| CCCCCCC(C)(C)c1cc(O)c2c(c1)OC(C)(C)c1cnoc1-2 | Active |
| CCCCCCC(C)(C)c1cc(OC)c2c(c1)OC(C)(C)c1cn(C)nc1-2 | Active |
| CCCCCCC(C)(C)c1cc(OC)c2c(c1)OC(C)(C)c1cnoc1-2 | Active |

biological target: T2, Cannabinoid receptor 1; experiment: biochemical; assay type: cell-based, HEK293; conditions: not given

| SMILES | Ki |
| --- | --- |
| CCCCCCC(C)(C)c1cc(O)c2c(c1)OC(C)(C)c1cnoc1-2 | 0.0154 µM |
| CCCCCCC(C)(C)c1cc(OCCCO)c2c(c1)OC(C)(C)c1cn(CC)nc1-2 | > 40 µM |
| CCCCCCC(C)(C)c1cc(OCCO)c2c(c1)OC(C)(C)c1cn(C)nc1-2 | 1.09 µM |
| CCCCCCC(C)(C)c1cc(OCCO)c2c(c1)OC(C)(C)c1cn[nH]c1-2 | 0.0648 µM |
| CCCCCCC(C)(C)c1cc(OCCCO)c2c(c1)OC(C)(C)c1cnoc1-2 | 0.333 µM |
| CCCCCCC(C)(C)c1cc(O)c2c(c1)OC(C)(C)c1cn(CCO)nc1-2 | 0.0544 µM |
| CCCCCCC(C)(C)c1cc(OC)c2c(c1)OC(C)(C)c1cn(C)nc1-2 | 4.16 µM |
| CCCCCCC(C)(C)c1cc2c(c3c1CCCO3)-c1nn(CC)cc1C(C)(C)O2 | > 40 µM |
| CCCCCCC(C)(C)c1cc(OC)c2c(c1)OC(C)(C)c1cnoc1-2 | > 40 µM |

biological target: T1, Cannabinoid receptor 2; experiment: Displacement of [3H]-CP55940 from human CB2 receptor expressed in HEK293 cell membranes after 90 mins by liquid scintillation counting method; conditions: not given

| SMILES | Ki |
| --- | --- |
| CCCCCCC(C)(C)c1cc(O)c2c(c1)OC(C)(C)c1cnoc1-2 | 0.0053 µM |
| CCCCCCC(C)(C)c1cc(OCCCO)c2c(c1)OC(C)(C)c1cn(CC)nc1-2 | 0.0974 µM |
| CCCCCCC(C)(C)c1cc(OCCO)c2c(c1)OC(C)(C)c1cn(C)nc1-2 | 0.0398 µM |
| CCCCCCC(C)(C)c1cc(OCCO)c2c(c1)OC(C)(C)c1cn[nH]c1-2 | 0.0036 µM |
| CCCCCCC(C)(C)c1cc(OCCCO)c2c(c1)OC(C)(C)c1cnoc1-2 | 0.0655 µM |
| CCCCCCC(C)(C)c1cc(O)c2c(c1)OC(C)(C)c1cn(CCO)nc1-2 | 0.0396 µM |
| CCCCCCC(C)(C)c1cc(OC)c2c(c1)OC(C)(C)c1cn(C)nc1-2 | 0.0664 µM |
| CCCCCCC(C)(C)c1cc2c(c3c1CCCO3)-c1nn(CC)cc1C(C)(C)O2 | 0.122 µM |
| CCCCCCC(C)(C)c1cc(OC)c2c(c1)OC(C)(C)c1cnoc1-2 | 0.0128 µM |

system: Mus musculus; experiment: Antiinflammatory activity in TMEV-induced SJL/J mouse demyelinating disease model assessed as reduction of microglial activation by measuring […] in Iba-1 expression at 5 mg/kg, ip administered for 7 days by fluorescence assay; assay type: functional, organism-based; conditions: not given
How it was run: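 Female SJL/J mice, 12 weeks, inoculated intracerebrally (right hemisphere) with TMEV DA strain; sham get vehicle. Compound 5 mg/kg i.p. daily for 7 days, vehicle 10% DMSO in PBS. Perfused brains PFA-fixed; sections stained anti-Iba1 (1:1,000) plus Alexa secondary; confocal fluorescence intensity, 6 sections/animal, ≥5 animals/group; Kruskal–Wallis test.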

| SMILES | Activity |
| --- | --- |
| CCCCCCC(C)(C)c1cc(OC)c2c(c1)OC(C)(C)c1cnoc1-2 | Active |
